Measurements taken from ChEMBL document CHEMBL1158068, “Chaetocochins A-C, epipolythiodioxopiperazines from Chaetomium cochliodes” (2006).
In brackets after ≈: the same amount, converted by molar mass.

Assays:
Format in all cases: functional
[1] = Growth inhibition of human Lu-04 cells after 48 hrs by SRB assay; conditions: Lu04, 48 h
Summary of the method: (§1)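 ATCC cancer lines (Bre-04 = MDA-MB-231, Lu-04 = NCI-H460, N-04 = SF-268), cultured per supplier instructions. Cells seeded in 96-well plates, incubated 16 h at 37 °C, then exposed to a range of compound concentrations for 48 h. Taxol served as positive control. Cytotoxicity read by colorimetric sulforhodamine B (SRB) chemosensitivity assay.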

[2] = Growth inhibition of human N-04 cells after 48 hrs by SRB assay; conditions: N04, 48 h; summary of the method: as §1
[3] = Growth inhibition of human Bre-04 cells after 48 hrs by SRB assay; conditions: Bre04, 48 h; summary of the method: as §1

Row | SMILES | GI50 [1] | GI50 [2] | GI50 [3]
1 | CS[C@@]1(CO)C(=O)N(C)[C@@](Cc2cn([C@]34C[C@]5(SC)C(=O)N(C)[C@@](CO)(SC)C(=O)N5[C@H]3Nc3ccccc34)c3ccccc23)(SC)C(=O)N1C | 0.05 µg/mL (≈ 0.0648 µM) | 0.2 µg/mL (≈ 0.259 µM) | 0.06 µg/mL (≈ 0.0778 µM)
2 | CS[C@]12COCN3c4ccccc4[C@]4(C[C@]5(SC)C(=O)N(C)[C@@](CO)(SC)C(=O)N5[C@@H]34)n3cc(c4ccccc43)C[C@](SC)(C(=O)N1C)N(C)C2=O [CHAETOCOCHIN A] | 3.4 µg/mL (≈ 4.34 µM) | 7 µg/mL (≈ 8.94 µM) | 4.1 µg/mL (≈ 5.24 µM)
3 | CS[C@@]1(CO)C(=O)N(C)[C@@](Cc2cn([C@]34C[C@@]56SS[C@@](CO)(C(=O)N5[C@H]3Nc3ccccc34)N(C)C6=O)c3ccccc23)(SC)C(=O)N1C [CHAETOCOCHIN C] | 1.9 µg/mL (≈ 2.56 µM) | 0.4 µg/mL (≈ 0.54 µM) | 0.4 µg/mL (≈ 0.54 µM)
4 | CC(=O)O[C@H]1C(=O)[C@@]2(C)[C@H]([C@H](OC(=O)c3ccccc3)[C@]3(O)C[C@H](OC(=O)[C@H](O)[C@@H](NC(=O)c4ccccc4)c4ccccc4)C(C)=C1C3(C)C)[C@]1(OC(C)=O)CO[C@@H]1C[C@@H]2O [PACLITAXEL] | 0.03 µg/mL (≈ 0.0351 µM) | 0.04 µg/mL (≈ 0.0468 µM) | 0.04 µg/mL (≈ 0.0468 µM)
